{"source": "ChEMBL document CHEMBL5321226", "about": "“Structure-directed identification of pyridine-2-methylamine derivatives as MmpL3 inhibitors for use as antitubercular agents” (Eur J Med Chem, 2023)", "assay_type_in_all_cases": "functional", "settings_in_all_cases": "time 7-14 day", "key": {"[1]": {"test_system": "Mycobacterium tuberculosis", "assay": "Antimycobacterial activity against extensively drug resistant Mycobacterium tuberculosis R506 assessed as bacterial growth inhibition incubated for 7 to 14 days by MABA assay", "in_short": "(§1)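 Clinical M. tuberculosis isolates were tested in a microplate Alamar Blue assay (MABA), with isoniazid, rifampin, levofloxacin, ofloxacin and kanamycin as positive controls. The MIC is the lowest concentration giving at least a 90% reduction of the bacterial growth signal, averaged over three individual measurements.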"}, "[2]": {"test_system": "Mycobacterium tuberculosis", "assay": "Antimycobacterial activity against extensively drug resistant Mycobacterium tuberculosis TF274 assessed as bacterial growth inhibition incubated for 7 to 14 days by MABA assay", "in_short": "as §1"}, "[3]": {"test_system": "Mycobacterium tuberculosis", "assay": "Antimycobacterial activity against multidrug resistant Mycobacterium tuberculosis V2475 assessed as bacterial growth inhibition incubated for 7 to 14 days by MABA assay", "in_short": "as §1"}, "[4]": {"test_system": "Mycobacterium tuberculosis", "assay": "Antimycobacterial activity against multidrug resistant Mycobacterium tuberculosis KZN494 assessed as bacterial growth inhibition incubated for 7 to 14 days by MABA assay", "in_short": "as §1"}, "[5]": {"test_system": "Mycobacterium tuberculosis", "assay": "Antimycobacterial activity against N-cycloheptyl-4,6-dimethyl-1H-indole-2-carboxamide-resistant Mycobacterium tuberculosis IAR2 harboring MmpL3 S288T mutant assessed as bacterial growth inhibition incubated for 7 to 14 days by MABA assay"}}, "data": [{"smiles": "CO[C@H]1/C=C/O[C@@]2(C)Oc3c(C)c(O)c4c(O)c(c(/C=N/N5CCN(C)CC5)c(O)c4c3C2=O)NC(=O)/C(C)=C\\C=C\\[C@H](C)[C@H](O)[C@@H](C)[C@@H](O)[C@@H](C)[C@H](OC(C)=O)[C@@H]1C", "note": "[RIFAMPIN]", "values": [{"measurement": "MIC90", "setting": "[1]", "value": "> 128", "unit": "µg/mL"}, {"measurement": "MIC90", "setting": "[2]", "value": "> 128", "unit": "µg/mL"}, {"measurement": "MIC90", "setting": "[3]", "value": 4, "unit": "µg/mL"}, {"measurement": "MIC90", "setting": "[4]", "value": 128, "unit": "µg/mL"}]}, {"smiles": "Cc1cc(C)c2cc(C(=O)NC3CCCCCC3)[nH]c2c1", "values": [{"measurement": "MIC90", "setting": "[5]", "value": 0.013, "unit": "µg/mL"}]}, {"smiles": "NNC(=O)c1ccncc1", "note": "[ISONIAZID]", "values": [{"measurement": "MIC90", "setting": "[1]", "value": 8, "unit": "µg/mL"}, {"measurement": "MIC90", "setting": "[5]", "value": 0.04, "unit": "µg/mL"}, {"measurement": "MIC90", "setting": "[2]", "value": 8, "unit": "µg/mL"}, {"measurement": "MIC90", "setting": "[3]", "value": 16, "unit": "µg/mL"}, {"measurement": "MIC90", "setting": "[4]", "value": 16, "unit": "µg/mL"}]}, {"smiles": "c1ccc(-c2ccc(-c3ccnc(CN4CCC5(CCCC5)CC4)c3)cc2)cc1", "values": [{"measurement": "MIC90", "setting": "[1]", "value": 0.031, "unit": "µg/mL"}, {"measurement": "MIC90", "setting": "[5]", "value": 1, "unit": "µg/mL"}, {"measurement": "MIC90", "setting": "[2]", "value": 0.004, "unit": "µg/mL"}, {"measurement": "MIC90", "setting": "[3]", "value": 0.063, "unit": "µg/mL"}, {"measurement": "MIC90", "setting": "[4]", "value": 0.016, "unit": "µg/mL"}]}, {"smiles": "NC[C@H]1O[C@H](O[C@H]2[C@H](O)[C@@H](O[C@H]3O[C@H](CO)[C@@H](O)[C@H](N)[C@H]3O)[C@H](N)C[C@@H]2N)[C@H](O)[C@@H](O)[C@@H]1O", "note": "[KANAMYCIN]", "values": [{"measurement": "MIC90", "setting": "[1]", "value": "> 128", "unit": "µg/mL"}, {"measurement": "MIC90", "setting": "[2]", "value": "> 128", "unit": "µg/mL"}, {"measurement": "MIC90", "setting": "[3]", "value": 2, "unit": "µg/mL"}, {"measurement": "MIC90", "setting": "[4]", "value": 2, "unit": "µg/mL"}]}, {"smiles": "C[C@H]1COc2c(N3CCN(C)CC3)c(F)cc3c(=O)c(C(=O)O)cn1c23", "note": "[LEVOFLOXACIN ANHYDROUS]", "values": [{"measurement": "MIC90", "setting": "[1]", "value": 2, "unit": "µg/mL"}, {"measurement": "MIC90", "setting": "[2]", "value": 1, "unit": "µg/mL"}]}, {"smiles": "CC1COc2c(N3CCN(C)CC3)c(F)cc3c(=O)c(C(=O)O)cn1c23", "note": "(stereo not given) [OFLOXACIN]", "values": [{"measurement": "MIC90", "setting": "[1]", "value": 4, "unit": "µg/mL"}, {"measurement": "MIC90", "setting": "[2]", "value": 8, "unit": "µg/mL"}, {"measurement": "MIC90", "setting": "[3]", "value": 0.5, "unit": "µg/mL"}, {"measurement": "MIC90", "setting": "[4]", "value": 0.5, "unit": "µg/mL"}]}]}
